Variants at the floor of the assay were thinned out.
B1: tRNA (parent)
chain: GUUCCGUUGGCGUAAUGGUAACGCGUCUCCCUCCUAAGGAGAAGACUGCGGGUUCGAGUCCCGUACGGAACG

Variants of: B1
Experiment: yeast fitness relative to wild type (ratio to wild type); higher = fitter; tRNA-Arg(CCU), competitive growth, 37 C, YPD
Summary of the method: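 Variants of the tRNA-Arg(CCU) gene, chemically synthesised with a 3% per-site mutation rate at 69 sites, were placed at the native genomic locus in Saccharomyces cerevisiae. The pooled strains were competed in YPD at 37°C for 24 hours in six parallel replicates. Gene amplicons from the start population and from each end population were read by 100-nucleotide paired-end sequencing. Darwinian fitness relative to wild type came from changes in genotype frequencies; genotypes needed ≥ 100 starting reads, and estimates < 0.5 were set to 0.5.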

Going from GUUCCGUUGGCGUAAUGGUAACGCGUCUGCUUCCUAAGGAGACCACUGCGGGUUCGAGUCCCGUACGCAACG to GUUCCGUUGGCGUAAUGGUAACGCGUCUGCGUCCUACGGAGAAGACUGCGGGUUCGAGUCCCGUAAGGAACG, the yeast fitness rises from at most 0.5 to 0.575.

First: GUUCCGUUGGCGUAAUGGUAACGCGUCUGCCUGCUAAGGAGAAGACUGUGGGUUCGAGUCCCGUACGGAACG
Second: GUUCCGUUGGCGUAAUGGUAACGCGUCUGGCUCCUAAGGAGAAGACUGCGGGUUCGAGUCCCGUACGGAACG
The yeast fitness of the first is lower: 0.536 for the first, 0.814 for the second.

Compared with GUUCCGUUGGCGUAAUGGUAACGCGUCUGCCUGCUAAGGAGAUGACUGCGGGUUCGAGUCCCGUACGGAACG, GUUCCGUUGGCGUAAUGGUAACGCGUCUGCCUCCUAAGGAGAAGACUGCGGGUUCGAGUCCCGUACGGCACG is higher in yeast fitness: at most 0.5 for the first, 0.628 for the second.

First: GUUCCGUUGGCGUAAUGGUAACGCGUCUGCCUCCUAAGGAGAAGACUGCGGGUUCGAGUCCCGUACGGUACG
Second: GUUCCGUUGGCGUAAUGGUAACGCGUCUGCAUGCUAAGGAAAGGACUGCGGGUUCGAGUCUCGUACGGAACG
The yeast fitness of the first is higher: 0.771 for the first, at most 0.5 for the second.

Compared with GUUCCGUUGGCGUAAUGGUAACGCGUCUGCCUGCUAAGGAGAAGACUGCGGCUUCGAGUCCCGUACGGAACG, GUUCCGUUGGCGUAAUGGUAACGCGUCUGGCUCCUAAGGAGAAGACUGAGGGUUCCAGUCUCGUACGGCACG is higher in yeast fitness: 0.579 for the first, 0.717 for the second.

Compared with GUUCCGUUGGCGUAAUGGUAACGCGUCUGCUUCCUAAGGAGACCACUGCGGGUUCGAGUCCCGUUCGGAACG, GUUCCGUUGGCGUAAUGGUAACGCGUCUGGCUCCUAAGGAGAAGACUGAGGGUUCGAGUCCCGUACGGAACG is higher in yeast fitness: 0.517 for the first, 0.839 for the second.

First: GUUCCGUUGGCGUAAUGGUAACGCGUCUGCGUCCUAAGGAGAAGACUGCGGGUUCGAGACCCGUACGGGACG
Second: GUUCCGUUGGCGUAAUGGUAACGCGUCUGCGUCCUAAGGAGAAGACUGCGGGUUCGAGUCCCGUACGGAACG
The yeast fitness of the first is lower: at most 0.5 for the first, 0.695 for the second.

Compared with GUUCCGUUGGCGUAAUGGUAACGCGUCUGCAUCCUAAGGAGAAGACUGCGGGUUCGAGUCCCGUACGGAACG, GUUCCGUUGGCGUAAUGGUAACGCGUCUGCUUCCUAAGGAGAAGACUGCGGGUUCGAGUCCCGUACGGAACG is higher in yeast fitness: 0.511 for the first, 0.68 for the second.

First: GUUCCGUUGGCGUAAUGGUAACGCGUCUGGCUCGUAAGGAGAAGACUGCGGGUUCGAGUACCGUACCGAACG
Second: GUUCCGUUGGCGUAAUGGUAACGCGUCUGCCUGCUAAGGAGCAGACUGCGGGUUCGAGUCCCGUACGGAACG
The yeast fitness of the first is lower: at most 0.5 for the first, 0.54 for the second.

Going from GUUCCGUUGGCGUAAUGGUAACGCGUCUGCCUCCUAAGGAGAAGACUGCGGGUUCGAGUCCCGUACGGACCG to GUUCCGUUGGCGUAAUGGUAACGCGUCUGCCUCCUAAGGAGAAGACUGCGGGUUCGAGUCCCGUACGGAUCG, the yeast fitness falls from 0.76 to 0.682.

Compared with GUUCCGUUGGCGUAAUGGUAACGCGUCUGCCUCCUAAGGAGAAGACUGCGGGUUCGAGUCCCGUACGGAGCG, GUUCCGUUGGCGUAAUGGUAACGCGUCUGGCUCCUAAGGAGAAGAGUGCGGGUUCGAGUCCCGUACGGAACG is lower in yeast fitness: 0.548 for the first, 0.521 for the second.

Compared with GUUCCGUUGGCGUAAUGGUAACGCGUCUGCCUCCUAAGGAGAAGACUGCGGGUUCGAGUCCCGUUCGGAACG, GUUCCGUUGGCGUAAUGGUAACGCGUCUGGCCCCUUAGGAGAAGACUGCGGGUUCGAGUUUCGUACGGAACG is lower in yeast fitness: 0.579 for the first, 0.566 for the second.

First: GUUCCGUUGGCGUAAUGGUAACGCGUCUGGCUCCUAAGGAGAAGACUGCGGGUUCGUGUCCCGUACGGAGCG
Second: GUUCCGUUGGCGUAAUGGUAACGCGUCUGGCCCCUUAGGAGAAGACUGCGGGUUCGAGUCCCGUACGGAACG
The yeast fitness of the first is lower: 0.503 for the first, 0.524 for the second.

First: GUUCCGUUGGCGUAAUGGUAACGCGUCUGCAUCCUAAGGAGAAGACUGCGGGUUCGAGUCCCGUACAGAACG
Second: GUUCCGUUGGCGUAAUGGUAACGCGUCUGCCUCCUAAGGAGAAGACUGCGGGUUCGAGUCCCGUGAGGAACG
The yeast fitness of the first is higher: 0.56 for the first, at most 0.5 for the second.

GUUCCGUUGGCGUAAUGGUAACGCGUCUGCUUCCUAUGGAGAAGACUGCGGGUUCGAGUCCCGUACGGAACG and GUUCCGUUGGCGUAAUGGUAACGCGUCUGCCUGCUAAGGAGAAGACUGCGGGUUCGACUCCGGUACGGAACG cannot be ordered by yeast fitness: at most 0.5 for the first, at most 0.5 for the second.

First: GUUCCGUUGGCGUAAUGGUAACGCGUCUGCAUCCUAAGGAGCAGACUGCGGGUUCGAGUCCCGUACCGAACG
Second: GUUCCGUUGGCGUAAUGGUAACGCGUCUGUGUCCUAAGGAGAAGACUGUCGGUUCGAGUCCCGUACGGAACG
The yeast fitness of the first is higher: 0.606 for the first, at most 0.5 for the second.

Going from GUUCCGUUGGCGUAAUGGUAACGCGUCUGCCUCCUAAGGAGAAGACUGCGGGUUCGUGUCCCGUACGGAACG to GUUCCGUUGGCGUAAUGGUAACGCGUCUGUCUCCUAAGGAGAAGAUUACGGGUUCGAGUCCCGUACGGAACG, the yeast fitness falls from 0.72 to at most 0.5.

Going from GUUCCGUUGGCGUAAUGGUAACGCGUCUGCGUCCUAAGGAGAAGAGUGCGGGUUUGAGUCCCGUACGGAACG to GUUCCGUUGGCGUAAUGGUAACGCGUCUGCCUGCUAAGGAGCAGACUACGGGUUCGAGUCCCGUACGGAACG, the yeast fitness rises from at most 0.5 to 0.777.

Going from GUUCCGUUGGCGUAAUGGUAACGCGUCUGCCUCCUAAGGAGAAGACUGCGGGUUCGUGUACCGUACGGAACG to GUUCCGUUGGCGUAAUGGUAACGCGUCUGCCUAAUAAGGAGAAGACUGCGGGUUCGUGUCCCGUACGGAACG, the yeast fitness rises from at most 0.5 to 0.54.

From the RNAGym collection of RNA variant scans (doi:10.1126/science.aae0568)
